ChEMBL document CHEMBL1157363, “Inhibition of isolated Mycobacterium tuberculosis fatty acid synthase I by pyrazinamide analogs” (Antimicrob Agents Chemother, 2007)
Activity calls are given as the source filed them. The rule behind the calls is not given here.

Legend:
[1] = test system: Mycobacterium tuberculosis; experiment: Inhibition of Mycobacterium tuberculosis fatty acid synthase 1 expressed in Mycobacterium smegmatis mc2 2700 assessed as [2-14C]]malonyl-CoA incorporation into fatty acid at 6000 uM
[2] = Inhibition of Mycobacterium tuberculosis fatty acid synthase 1 expressed in Mycobacterium smegmatis mc2 2700 assessed as NADPH oxidation at 100 uM of NADPH by spectrophotometry
How it was run: (§1)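 Purified Mtb FASI (from M. smegmatis Δfas1 attB::Mtb fas1, ammonium sulfate, DE52, gel filtration), 1–3 μg in 1 ml: 50 μM acetyl-CoA, 40 μM malonyl-CoA, 100 μM NADPH, 5 mM DTT, 400 mM potassium phosphate pH 7.4; inhibitor in DMSO (≤0.05 ml/ml). Linear A340 decrease over 10 min at 37°C; IC50 from Dixon plot x-intercept at 100 μM NADPH.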

[3] = test system: Mycobacterium tuberculosis; experiment: Inhibition of Mycobacterium tuberculosis fatty acid synthase 1 expressed in Mycobacterium smegmatis mc2 2700 assessed as [2-14C]]malonyl-CoA incorporation into fatty acid at 3000 uM
[4] = test system: Mycobacterium tuberculosis; experiment: Inhibition of Mycobacterium tuberculosis fatty acid synthase 1 expressed in Mycobacterium smegmatis mc2 2700 assessed as NADPH oxidation by spectrophotometry; how it was run: as §1
[5] = Inhibition of Mycobacterium tuberculosis fatty acid synthase 1 expressed in Mycobacterium smegmatis mc2 2700 assessed as NADPH oxidation using variable concentration of NADPH by spectrophotometry
[6] = test system: Mycobacterium tuberculosis; experiment: Inhibition of Mycobacterium tuberculosis fatty acid synthase 1 expressed in Mycobacterium smegmatis mc2 2700 assessed as NADPH oxidation upto 100 mM by spectrophotometry
How it was run: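 NADPH oxidation by purified Mtb FASI (1–3 μg/ml), 50 μM acetyl-CoA, 40 μM malonyl-CoA, 100 μM NADPH, 5 mM DTT, 400 mM potassium phosphate pH 7.4, 37°C, A340 decrease over 10 min; inhibitor added from DMSO at up to 100 mM, percent inhibition read.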

Row | Compound | IC50 [2] [µM] | inhibition [3] [%] | inhibition [1] [%] | also measured
1 | CC[C@@H](CO)NCCN[C@@H](CC)CO |  |  |  | Activity [1]: inactive
2 | CC(C)(C)NC(=O)c1cnc(Cl)cn1 | 8.7 |  |  | 
3 | CCCNC(=O)c1cnc(Cl)cn1 | 8.1 | 6 | 37 | 
4 | CCCOC(=O)c1cnccn1 | 1720 | 6 | 37 | 
5 | CCCOC(=O)c1cnc(F)cn1 | 1.5 |  | 66 | 
6 | C/C=C/C/C=C/CCC(=O)[C@H]1O[C@H]1C(N)=O |  |  | 62 | Activity [3]: inactive
7 | O=C(O)c1cnccn1 |  | 6 | 37 | Activity [4]: Dose-dependent effect
8 | NC(=O)c1cnc(Cl)cn1 | 15.1 | 39 |  | Activity [4]: Dose-dependent effect; IC50 [5]: 151 µM; Ki [5]: 55 µM
9 | CCCOC(=O)c1cnc(Cl)cn1 | 5.9 |  | 66 | 
10 | CC(C)(C)OC(=O)c1cnc(Cl)cn1 | 15.1 |  |  | 
11 | CC(C)(C)OC(=O)c1cnccn1 | 1360 |  |  | 
12 | NC(=O)c1ccccc1 |  |  |  | inhibition [6]: 15%
13 | CC(C)(C)OC(=O)c1cnc(F)cn1 | 4.3 |  |  | 
14 | NC(=O)c1cnccn1 [PYRAZINAMIDE] | 8930 | 6 | 37 | Activity [4]: Dose-dependent effect; IC50 [5]: 8930 µM; Ki [5]: 2570 µM
